Measurements: ChEMBL document CHEMBL4368914, “Tricyclic Indazoles-A Novel Class of Selective Estrogen Receptor Degrader Antagonists” (J Med Chem, 2019)

Key:
[1] = Toxicity in SCID CB17 mouse xenografted with human MCF7 cells at 20 mg/kg, po administered once daily and measured on day 20 of dosing; conditions: in vivo, 20 d
[2] = molecular target: T1, Estrogen receptor (Homo sapiens) (UniProt P03372); experiment: Antagonist activity at ERalpha in human MCF7 cells assessed as inhibition of estradiol-driven cell growth measured after overnight incubation by SYTOX green-based assay
T1 sequence (whole entry): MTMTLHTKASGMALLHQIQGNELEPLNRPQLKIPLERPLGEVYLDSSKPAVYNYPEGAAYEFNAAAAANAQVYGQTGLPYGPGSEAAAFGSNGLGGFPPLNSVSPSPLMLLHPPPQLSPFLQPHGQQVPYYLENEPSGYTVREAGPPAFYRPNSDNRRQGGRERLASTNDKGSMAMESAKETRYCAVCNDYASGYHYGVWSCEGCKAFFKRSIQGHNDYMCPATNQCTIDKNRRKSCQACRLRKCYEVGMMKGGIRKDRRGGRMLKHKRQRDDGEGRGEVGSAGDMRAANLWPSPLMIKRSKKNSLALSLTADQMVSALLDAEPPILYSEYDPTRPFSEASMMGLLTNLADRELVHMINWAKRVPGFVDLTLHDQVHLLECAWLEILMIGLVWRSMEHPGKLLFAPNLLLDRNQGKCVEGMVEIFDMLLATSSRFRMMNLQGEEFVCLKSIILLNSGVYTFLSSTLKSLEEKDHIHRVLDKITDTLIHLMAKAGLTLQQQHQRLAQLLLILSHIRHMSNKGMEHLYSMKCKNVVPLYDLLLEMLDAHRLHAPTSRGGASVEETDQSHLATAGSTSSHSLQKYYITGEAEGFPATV
Method in brief: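 MCF-7 cells grown at 37 °C, 5% CO₂, humidified, in phenol red-free RPMI1640 with 5% charcoal-stripped FCS and 2 mmol/L glutamine. Compounds held as 10 mmol/L DMSO stocks under nitrogen. Proliferation read in the presence of 0.1 nM estradiol.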

[3] = molecular target: Cytochrome P450 2C19 (Homo sapiens, UniProt P33261); experiment: Inhibition of CYP2C19 in human liver microsomes; type: ADME
Cytochrome P450 2C19, sequence (P33261 whole entry, canonical isoform): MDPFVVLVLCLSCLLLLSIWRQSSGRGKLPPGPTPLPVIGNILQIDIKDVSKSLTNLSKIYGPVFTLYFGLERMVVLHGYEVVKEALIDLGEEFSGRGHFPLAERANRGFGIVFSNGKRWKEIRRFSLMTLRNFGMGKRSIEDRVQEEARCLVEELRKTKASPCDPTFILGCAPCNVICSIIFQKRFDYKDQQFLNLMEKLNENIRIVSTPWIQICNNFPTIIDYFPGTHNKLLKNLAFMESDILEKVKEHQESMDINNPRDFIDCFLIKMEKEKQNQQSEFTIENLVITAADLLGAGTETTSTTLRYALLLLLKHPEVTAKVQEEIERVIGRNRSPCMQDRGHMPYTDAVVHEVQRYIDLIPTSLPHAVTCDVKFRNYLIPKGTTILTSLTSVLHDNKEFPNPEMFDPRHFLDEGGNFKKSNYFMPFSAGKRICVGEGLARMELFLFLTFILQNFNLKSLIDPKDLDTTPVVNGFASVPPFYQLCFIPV
Method in brief: (§1)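 High-throughput human liver microsome assay across a panel of five CYP isoforms, giving IC50.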

[4] = molecular target: T2, Estrogen receptor (Homo sapiens, UniProt P03372); experiment: Induction of ERalpha degradation in human MCF7 cells assessed as reduction in ERalpha protein expression after 5 hrs by formaldehyde-staining based assay; type: cell-based
T2 sequence (P03372 whole entry): T1 sequence (whole entry)

[5] = Intrinsic clearance in dog hepatocytes assessed per million cells; type: ADME, cell-based, Canis lupus familiaris, Hepatocyte; conditions: read-out: CLH
Method in brief: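 Rate of metabolism (µl/min/10⁶ cells) measured from DMSO stock in isolated hepatocytes diluted to 1x10⁶ cells/mL.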

[6] = Apparent permeability in human Caco2 cells at 10 uM; type: ADME, cell-based; conditions: Caco-2
Method in brief: (§2)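 Compound at 10 μM incubated on cultured Caco-2 or MDCK cells. Permeability was measured apical-to-basolateral and basolateral-to-apical, and efflux ratio was taken as (B to A)/(A to B).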

[7] = molecular target: T2, Estrogen receptor; experiment: Antagonist activity at ERalpha in human MCF7 cells assessed as inhibition of estradiol-driven PR response by microplate cytometry; type: cell-based
[8] = molecular target: T2, Estrogen receptor; experiment: Agonist activity at ERalpha in human MCF7 cells assessed as effect on PR protein expression after 5 hrs by formaldehyde-staining based assay; type: cell-based
[9] = molecular target: T2, Estrogen receptor; experiment: Induction of ERalpha degradation in human MCF7 cells assessed as reduction in ERalpha protein expression after 5 hrs in absence of […] tamoxifen by formaldehyde-staining based assay; type: cell-based
[10] = Glutathione reactivity in human liver microsomes assessed as GSH trapping ratio of compound to clozapine; type: ADME, Microsome
Method in brief: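 Glutathione trapping in human liver microsomes, expressed as a ratio to clozapine.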

[11] = Volume of distribution at steady state in rat at 0.5 mg/kg, iv or 1 mg/kg, po; type: ADME, organism-based; conditions: in vivo, read-out: Vdss
Method in brief: (§3)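 Single IV dose of 0.5 mg/kg and oral dose of 1 mg/kg in rat and dog. Both routes were formulated in 5% DMSO:95% hydroxypropyl β-cyclodextrin (30% w/v), at 1 mL/kg IV and 4 mL/kg PO.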

[12] = Apparent permeability in MDCK cells at 10 uM; type: ADME, cell-based, Canis lupus familiaris; conditions: dog
Method in brief: as §2

[13] = Efflux ratio of apparent permeability in MDCK cells at 10 uM; type: ADME, cell-based, Canis lupus familiaris; conditions: dog
Method in brief: as §2

[14] = molecular target: T2, Estrogen receptor; experiment: Binding affinity to recombinant human GST-tagged ERalpha LBD expressed in baculovirus-infected insect cells by lantha screen assay
[15] = Stability in pH 1 deuterated buffer assessed as compound remaining after 8 days by 1H NMR spectroscopy; type: physicochemical; conditions: pH 4 deuterated buffer, in the assay text read “pH 4” for “pH 1”, read-out: Stability
Method in brief: (§4)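 Compound diluted from a 25 mM DMSO-d6 stock to a final 1 mM in each deuterated buffer. Followed by ¹H NMR (500 MHz, water suppression, 64 scans) and LC-MS at 0, 24, 72 and 192 h (8 days).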

[16] = molecular target: Cytochrome P450 2C9 (Homo sapiens, UniProt P11712); experiment: Inhibition of CYP2C9 in human liver microsomes; type: ADME
Cytochrome P450 2C9, sequence (P11712 whole entry): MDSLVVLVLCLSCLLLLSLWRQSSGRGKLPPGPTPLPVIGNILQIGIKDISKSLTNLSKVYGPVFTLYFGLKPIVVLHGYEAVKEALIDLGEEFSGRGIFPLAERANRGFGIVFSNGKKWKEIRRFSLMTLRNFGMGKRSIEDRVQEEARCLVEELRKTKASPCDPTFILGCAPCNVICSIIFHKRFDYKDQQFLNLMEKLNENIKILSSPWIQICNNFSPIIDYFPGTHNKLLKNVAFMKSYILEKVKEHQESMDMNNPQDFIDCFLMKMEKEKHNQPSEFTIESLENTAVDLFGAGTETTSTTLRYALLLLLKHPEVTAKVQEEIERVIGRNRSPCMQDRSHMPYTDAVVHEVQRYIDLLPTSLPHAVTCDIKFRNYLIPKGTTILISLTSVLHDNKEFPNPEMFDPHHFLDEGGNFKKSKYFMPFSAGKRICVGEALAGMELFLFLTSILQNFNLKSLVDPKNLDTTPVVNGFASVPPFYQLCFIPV
Method in brief: as §1

[17] = molecular target: T2, Estrogen receptor; experiment: Induction of ERalpha degradation in human MCF7 cells after 18 to 24 hrs by in multiplexed cell assay; type: cell-based
Method in brief: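 MCF-7 cells were kept at 37 °C, 5% CO₂ in phenol red-free RPMI1640 with 5% charcoal-stripped FCS and 2 mmol/L glutamine. Compounds came from 10 mmol/L DMSO stocks.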

[18] = system: Mus musculus; experiment: In vivo antagonist activity at ERalpha in tumor of human MCF7 cells xenografted in SCID CB17 mouse assessed as reduction in normalized PR levels at 5 mg/kg, po administered once daily for 3 days measured after 24 hrs post last dose by Western blot analysis relative to control; type: functional; design: scale not given: the % may be the effect or the level left
Method in brief: (§5)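 Male SCID mice carried a 0.5 mg/21 day s.c. estrogen pellet, with 5x10^6 MCF-7 cells implanted s.c. in the hind flank 24 h later. Groups of 5 were randomised at 0.5–0.8 cm³ and gavaged once daily for 3 d in PEG400/Captisol/water vehicle at 10 ml/kg. Tumours were taken 24 h post-dose, and PR was read by Western blot normalized to vinculin.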

[19] = system: MCF7; experiment: Antitumor activity against human MCF7 cells xenografted in SCID CB17 mouse assessed as tumor growth inhibition at 20 mg/kg, po administered once daily and measured on day 20 of dosing relative to control; conditions: read-out: TGI
[20] = Stability in pH 7.4 deuterated buffer by 1H NMR spectroscopy; type: physicochemical
Method in brief: as §4

[21] = Oral bioavailability in dog at 1 mg/kg; type: ADME, organism-based, Canis lupus familiaris; conditions: in vivo
Method in brief: as §3

[22] = system: Mus musculus; experiment: In vivo antagonist activity at ERalpha in tumor of human MCF7 cells xenografted in SCID CB17 mouse assessed as reduction in normalized PR levels at 50 mg/kg, po administered once daily for 3 days measured after 24 hrs post last dose by Western blot analysis relative to control; type: functional; design: scale not given: the % may be the effect or the level left
Method in brief: as §5

IC50 [3]: > 30000 nM | IC50 [4]: 0.251 nM | hepatocyte CLint [5]: 17 µL/min/1e6 cells | Papp at 10 µM [6]: 6.9 ×10⁻⁶ cm/s | IC50 [7]: 1 nM | IC50 [8]: > 3160 nM | IC50 [9]: 0.251 nM | Ratio [10]: < 0.04 | Vd [11]: 1.6 L/kg | Papp at 10 µM [12]: 11 ×10⁻⁶ cm/s | efflux ratio at 10 µM [13]: 0.6 | IC50 [14]: 0.316 nM | remaining at 192 h [15]: 58% | IC50 [16]: 2500 nM | IC50 [17]: 0.251 nM | Stability [20]: Stable | bioavailability [21]: 45%
Structure (SMILES): C[C@@H]1Cc2c(ccc3[nH]ncc23)[C@@H](c2c(F)cc(/C=C/C(=O)O)cc2F)N1CC(C)(C)F
Activity [1]: Non-Toxic | Activity [2]: Dose-dependent effect | Activity [18]: 74% | inhibition in vivo at 20 mg/kg [19]: 80% | Activity [22]: 93%
